Source: ChEMBL document CHEMBL4261512, “Discovery of novel trimethoxy-ring BRD4 bromodomain inhibitors: AlphaScreen assay, crystallography and cell-based assay” (Medchemcomm, 2017)
One block for each molecule: values may come before it.

Assays:
[1] = biological target: T1, Bromodomain-containing protein 4 (Homo sapiens, UniProt O60885); assay: Inhibition of SGRG-K(Ac)-GG-K(Ac)-GLGK(Ac)-GGA-K(Ac)-RHRKVGG-K(Biotin) binding to N-terminal 6xHis-tagged human BRD4 bromodomain 1 expressed in Escherichia coli BL21 (DE3) at 50 uM preincubated for 10 mins followed by peptide addition and measured after 10 mins by AlphaScreen assay relative to control
Summary of the method: (§1)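 AlphaScreen peptide displacement. His-tagged BRD4 BD1 preincubated 10 min at room temperature with compound in buffer (0.1% Triton X-100, 1 mM DTT, 0.1% BSA). Then 25 nM biotinylated tetra-acetylated H4-type peptide added for 10 min, Ni-chelate acceptor beads for 30 min, and streptavidin donor beads for 30 min in subdued light. Alpha signal read; JQ-1 as control. IC50 from four-parameter log-logistic fit.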

[2] = biological target: T1, Bromodomain-containing protein 4; assay: Inhibition of SGRG-K(Ac)-GG-K(Ac)-GLGK(Ac)-GGA-K(Ac)-RHRKVGG-K(Biotin) binding to N-terminal 6xHis-tagged human BRD4 bromodomain 1 expressed in Escherichia coli BL21 (DE3) preincubated for 10 mins followed by peptide addition and measured after 10 mins by AlphaScreen assay; summary of the method: as §1
MV4-11 [3] = assay: Induction of apoptosis in human MV4-11 cells assessed as viable cells at 50 uM after 72 hrs by annexin-V-FITC/propidium iodide staining-based flow cytometric method (reference value: 96.2%); type: functional; conditions: MV4-11, 72 h, read-out: Activity
Summary of the method: (§2)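 MV4-11 cells seeded at 3 × 10⁵ in 6-well plates, settled 30 min, then given compound or DMSO for 72 h. Resuspended in 1× binding buffer with Annexin V-FITC for 15 min at room temperature in the dark, then PI added 5 min before flow cytometry. Populations quantified with the instrument software.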

MV4-11 [4] = assay: Induction of apoptosis in human MV4-11 cells assessed as necrotic cells at 50 uM after 72 hrs by annexin-V-FITC/propidium iodide staining-based flow cytometric method (reference value: 0%); type: functional; summary of the method: as §2
MV4-11 [5] = assay: Induction of apoptosis in human MV4-11 cells assessed as late apoptotic cells at 50 uM after 72 hrs by annexin-V-FITC/propidium iodide staining-based flow cytometric method (reference value: 2.14%); type: functional; summary of the method: as §2
[6] = biological target: T1, Bromodomain-containing protein 4; assay: Inhibition of BRD4 in human MV4-11 cells assessed as downregulation of CDK6 gene expression after 6 hrs by qRT-PCR method; type: cell-based
Summary of the method: (§3)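 MV4-11 cells given compound at varied concentrations (10 and 30 μM) for 6 h. Bcl-2, c-Myc and CDK6 transcripts quantified by real-time quantitative PCR relative to untreated control.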

MV4-11 [7] = assay: Cell cycle arrest in human MV4-11 cells assessed as accumulation at S phase at 50 uM after 24 hrs by propidium iodide staining-based flow cytometric method (reference value: 33.52%); type: functional
[8] = biological target: T1, Bromodomain-containing protein 4; assay: Inhibition of BRD4 in human MV4-11 cells assessed as downregulation of c-Myc protein expression after 6 hrs by Western blot method; type: cell-based
Summary of the method: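 MV4-11 cells seeded at 3 × 10⁵ in 6-well plates, settled 30 min, then given graded compound concentrations or DMSO for 6 h. Probed with rabbit anti-c-Myc mAb and HRP-labelled secondary.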

MV4-11 [9] = assay: Cell cycle arrest in human MV4-11 cells assessed as accumulation at G2 phase at 50 uM after 24 hrs by propidium iodide staining-based flow cytometric method (reference value: 11.98%); type: functional
[10] = biological target: T1, Bromodomain-containing protein 4; assay: Binding affinity to N-terminal 6xHis-tagged human BRD4 bromodomain 1 expressed in Escherichia coli BL21 (DE3) assessed as change in melting temperature at 200 uM by SYPRO orange dye-based RT-PCR method (reference value: 0 degC)
[11] = biological target: T1, Bromodomain-containing protein 4; assay: Inhibition of BRD4 in human MV4-11 cells assessed as downregulation of Bcl-2 gene expression after 6 hrs by qRT-PCR method; type: cell-based; summary of the method: as §3
[12] = biological target: T1, Bromodomain-containing protein 4; assay: Binding affinity to N-terminal 6xHis-tagged human BRD4 bromodomain 1 expressed in Escherichia coli BL21 (DE3) assessed as change in melting temperature at 100 uM by SYPRO orange dye-based RT-PCR method (reference value: 0 degC)
[13] = biological target: T1, Bromodomain-containing protein 4; assay: Binding affinity to N-terminal 6xHis-tagged human BRD4 bromodomain 1 expressed in Escherichia coli BL21 (DE3) assessed as change in melting temperature by SYPRO orange dye-based RT-PCR method
[14] = biological target: T1, Bromodomain-containing protein 4; assay: Inhibition of BRD4 in human MV4-11 cells assessed as downregulation of c-Myc gene expression after 6 hrs by qRT-PCR method; type: cell-based; summary of the method: as §3
MV4-11 [15] = assay: Cell cycle arrest in human MV4-11 cells assessed as accumulation at G1 phase at 50 uM after 24 hrs by propidium iodide staining-based flow cytometric method (reference value: 54.50%); type: functional
MV4-11 [16] = assay: Antiproliferative activity against human MV4-11 cells after 3 days by Alamar blue assay; type: functional, cell-based
Summary of the method: (§4)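 MV4-11 cells in RPMI 1640 with 10% FBS and 1% Pen/Strep at 37 °C, 5% CO2. Seeded at 1 × 10⁵–3 × 10⁵, settled 30 min, then given graded compound concentrations or DMSO for three or seven days. Alamar Blue added for 3 h at 37 °C; fluorescence read at ex 544/em 590 nm. Viability normalized to control; IC50 fitted from the dose–response.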

MV4-11 [17] = assay: Antiproliferative activity against human MV4-11 cells after 7 days by Alamar blue assay; type: functional, cell-based; summary of the method: as §4
MV4-11 [18] = assay: Induction of apoptosis in human MV4-11 cells assessed as early apoptotic cells at 50 uM after 72 hrs by annexin-V-FITC/propidium iodide staining-based flow cytometric method (reference value: 1.64%); type: functional; summary of the method: as §2
MV4-11 [19] = assay: Cell cycle arrest in human MV4-11 cells assessed as accumulation at G1 phase after 24 hrs by propidium iodide staining-based flow cytometric method (reference value: 54.50%); type: functional
MV4-11 [20] = assay: Cell cycle arrest in human MV4-11 cells assessed as accumulation at G2 phase after 24 hrs by propidium iodide staining-based flow cytometric method (reference value: 11.98%); type: functional
MV4-11 [21] = assay: Induction of apoptosis in human MV4-11 cells assessed as late apoptotic cells after 72 hrs by annexin-V-FITC/propidium iodide staining-based flow cytometric method (reference value: 2.14%); type: functional; summary of the method: as §2
MV4-11 [22] = assay: Cell cycle arrest in human MV4-11 cells assessed as accumulation at S phase after 24 hrs by propidium iodide staining-based flow cytometric method (reference value: 33.52%); type: functional
MV4-11 [23] = assay: Induction of apoptosis in human MV4-11 cells assessed as early apoptotic cells after 72 hrs by annexin-V-FITC/propidium iodide staining-based flow cytometric method (reference value: 1.64%); type: functional; summary of the method: as §2
MV4-11 [24] = assay: Induction of apoptosis in human MV4-11 cells assessed as viable cells after 72 hrs by annexin-V-FITC/propidium iodide staining-based flow cytometric method (reference value: 96.2%); type: functional; summary of the method: as §2
MV4-11 [25] = assay: Induction of apoptosis in human MV4-11 cells assessed as necrotic cells after 72 hrs by annexin-V-FITC/propidium iodide staining-based flow cytometric method (reference value: 0%); type: functional; summary of the method: as §2

SMILES: COc1cc(C(=O)NCCCn2ccnc2)cc(OC)c1OC
inhibition [1]: 90%

SMILES: COc1cc(C(=O)Nc2nnc(C)s2)cc(OC)c1OC
inhibition [1]: 90%

SMILES: COc1cc(C(=O)NCC2CCCO2)cc(OC)c1OC (configuration not stated)
inhibition [1]: 94%

SMILES: COc1cc(C(=O)Nc2nccs2)cc(OC)c1OC
IC50 [2]: 4.3 µM

SMILES: COCc1nnc(NC(=O)c2cc(OC)c(OC)c(OC)c2)s1
IC50 [2]: 11 µM

SMILES: COc1cc(C(=O)NCCOc2ccccc2)cc(OC)c1OC
IC50 [2]: 6.6 µM

SMILES: COc1cc(C(=O)Nc2nc(C)cs2)cc(OC)c1OC
inhibition [1]: 96%

SMILES: COc1cc2c(cc1-c1c(C)noc1C)ncc1[nH]c(=O)n([C@H](C)c3ccccn3)c12
Activity (MV4-11 [19]): 90.86%
Activity (MV4-11 [20]): 2.78%
Activity (MV4-11 [21]): 33.1%
Activity (MV4-11 [22]): 6.36%
Activity (MV4-11 [23]): 18.4%
Activity (MV4-11 [24]): 47.8%
Activity (MV4-11 [25]): 0.718%

Continued, in another order:

IC50 [2]: 6.4 µM
SMILES: COc1cc(C(=O)NCCc2cccs2)cc(OC)c1OC

inhibition [1]: 94%
SMILES: CCC(CO)NC(=O)c1cc(OC)c(OC)c(OC)c1 (configuration not stated)

inhibition [1]: 90%
SMILES: CCc1nnc(NC(=O)c2cc(OC)c(OC)c(OC)c2)s1

inhibition [6]: Dose-dependent effect
inhibition [8]: Dose-dependent effect
IC50 [2]: 2.01 µM
ΔTm [10]: 3.31 °C
inhibition [11]: Dose-dependent effect
ΔTm [12]: 1.9 °C
Activity [13]: Dose-dependent effect
inhibition [14]: Dose-dependent effect
SMILES: COc1cc(C(=O)Nc2ccnn2C2CCCC2)cc(OC)c1OC
viability at 50 µM (MV4-11 [3]): 89%
Activity (MV4-11 [4]): 0.073%
Activity (MV4-11 [5]): 6.86%
Activity (MV4-11 [7]): 16.83%
Activity (MV4-11 [9]): 16.83%
Activity (MV4-11 [15]): 79.1%
Activity (MV4-11 [16]): Dose-dependent effect
Activity (MV4-11 [17]): Dose-dependent effect
Activity (MV4-11 [18]): 4.06%

IC50 [2]: 8.5 µM
SMILES: COC(=O)C(CC(C)C)NC(=O)c1cc(OC)c(OC)c(OC)c1 (configuration not stated)

IC50 [2]: 2.1 µM
SMILES: COC(=O)C(CCSC)NC(=O)c1cc(OC)c(OC)c(OC)c1 (configuration not stated)

inhibition [1]: 90%
SMILES: COc1cc(C(=O)NC2CCCC2)cc(OC)c1OC
